Assay results: PubChem BioAssay AID720574 (Broad Institute, 2013)
Out of some 96,000 compounds screened, about 140 (0.15%) were called active.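 Rule for the calls: active = mean replicate inhibition above about 25%, with at least 55% of replicates also reaching it (limit read from the data, passing the limit was not always enough); inconclusive = only one of those two conditions met; inactive = neither condition met.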 The sample as a whole holds a higher share of actives than the screen did.

What follows are compounds tested against Lysine-specific demethylase 4C (Homo sapiens) (UniProt Q9H3R0) (assay: inhibitors of GASC-1 (KDM4C) histone demethylase, primary screen, biochemical, single concentration HTS (AID 720574)). Conditions: GST-KDM4C 2-372, H3K9me3 peptide, LANCE TR-FRET; at 12.5 µM; hits give high values.
Lysine-specific demethylase 4C (Homo sapiens), sequence (Q9H3R0 2-372 limits assumed): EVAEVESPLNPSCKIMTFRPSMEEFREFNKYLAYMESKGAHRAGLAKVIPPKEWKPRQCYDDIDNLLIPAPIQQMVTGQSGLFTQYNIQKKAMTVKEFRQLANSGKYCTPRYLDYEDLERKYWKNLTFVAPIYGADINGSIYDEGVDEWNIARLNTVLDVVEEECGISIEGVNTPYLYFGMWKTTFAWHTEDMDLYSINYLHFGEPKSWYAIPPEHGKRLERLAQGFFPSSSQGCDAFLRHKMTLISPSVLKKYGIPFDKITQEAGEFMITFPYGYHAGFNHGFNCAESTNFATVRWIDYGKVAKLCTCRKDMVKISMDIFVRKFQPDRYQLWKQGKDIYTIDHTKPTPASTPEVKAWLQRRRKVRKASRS
How it was run: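 reagent = H3K9me3 peptide substrate, Fe(II), 2-oxoglutarate | system = GST-tagged GASC-1 (JMJD2C) catalytic fragment, aa 2-372 | amount = enzyme final amount 10 nM | read-out = Fall in 671/618 emission ratio as inhibition | medium = HEPES buffer, pH 7.5, plus ascorbate | schedule = 30 min reaction, 60 min detection, RT | measured by = LANCE TR-FRET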
For `COc1ccc(S(=O)(=O)N[C@H]2CC[C@H](CCn3cc(C(C)C)nn3)O[C@@H]2CO)cc1`, the inhibition was 0.0615% (inactive).
With `O=C(C[C@H]1C=C[C@H](NC(=O)C2CCC2)[C@H](CO)O1)NCCCN1CCOCC1` the inhibition was 1.01% (inactive).
In the case of `CCC(=O)N1[C@@H](CO)[C@@H](c2ccccc2)C12CN(C(=O)Cc1ccccc1)C2`, the inhibition is reported as 7.87% (inactive).
In the case of `O=C(c1ccc2c(c1)OCO2)N1CC(=O)N2[C@H](C1)[C@@H](c1ccc(C#Cc3ccccc3)cc1)[C@@H]2CO`, the inhibition is reported as -2.3% (inactive).
`CCCN1[C@@H]2c3ccc(-c4ccccc4OC)c(=O)n3C[C@H]1[C@H](CO)[C@H]2C(=O)NCc1ccccn1` was tested, and the inhibition was 0.442% (inactive).
With `COc1ccc(-c2cnc3c(c2)C(=O)N([C@H](C)CO)C[C@@H](C)[C@H](CN(C)C(=O)Cc2ccncc2)O3)cc1` the inhibition was -0.262% (inactive).
In the case of `CN(C)C(=O)[C@@H]1[C@@H](CO)[C@@H]2Cn3c(cccc3=O)[C@H]1N2C(=O)c1ccc(F)cc1`, the inhibition is reported as -1.64% (inactive).
With `CC=Cc1ccc2n(c1=O)C[C@@H]1[C@@H](CO)[C@H](C(=O)N[C@H](C)c3ccccc3)N(C(=O)c3cnccn3)[C@H]21` (mixture of isomers) the inhibition was 0.423% (inactive).
`COCC(=O)NC[C@@H]1[C@@H](c2ccc(C3=CCCC3)cc2)[C@@H](CO)N1C(C)=O` was tested, and the inhibition was 3.61% (inactive).
In the case of `O=C(Nc1ccccc1F)N1CC(=O)N2[C@H](C1)[C@@H](c1ccc(C#CC3CC3)cc1)[C@@H]2CO`, the inhibition is reported as 1.64% (inactive).
For `O=C(C[C@@H]1C[C@H]2c3cc(NC(=O)Nc4ccccc4)ccc3O[C@H]2[C@@H](CO)O1)NC1CCCCC1`, the inhibition was -1.66% (inactive).
In the case of `COc1ccc(CN(C)C[C@@H]2Oc3ccc(NC(=O)Nc4ccc(F)cc4)cc3CC(=O)N([C@@H](C)CO)C[C@H]2C)cc1`, the inhibition is reported as -0.133% (inactive).
`C/C=C/c1ccc([C@H]2[C@@H](CO)N(C(C)=O)[C@H]2CN(C)S(C)(=O)=O)cc1` was tested, and the inhibition was 1.96% (inactive).
With `CO[C@@H](CN(C)S(=O)(=O)c1ccccc1)[C@H](C)CN(Cc1ccccc1Cl)[C@H](C)CO` the inhibition was 1.1% (inactive).
`CCCN1C[C@@H](C)[C@@H](OC)CN(C)C(=O)c2ccc(NC(=O)CC(F)(F)F)cc2OC[C@H]1C` was tested, and the inhibition was -0.121% (inactive).
With `COc1ccc(C#Cc2ccc([C@H]3[C@H]4CN(C(=O)c5ccncc5)CC(=O)N4[C@H]3CO)cc2)cc1` the inhibition was -3.07% (inactive).
`C/C=C/c1ccc([C@@H]2[C@H](CO)N(CC3CCOCC3)C23CN(S(=O)(=O)CC)C3)cc1` was tested, and the inhibition was 0.162% (inactive).
`COc1ccc(S(=O)(=O)N(C)C[C@H]2OCCCC[C@H](C)Oc3ccc(NC(=O)Nc4ccc5c(c4)OCO5)cc3C(=O)N([C@@H](C)CO)C[C@@H]2C)cc1` was tested, and the inhibition was 15.8% (inactive).
`C/C=C/c1ccccc1[C@H]1[C@@H](C#N)N(c2nc(CC)cs2)[C@@H]1CO` was tested, and the inhibition was -0.26% (inactive).
With `CCC(=O)Nc1ccc2c(c1)C(=O)N(C)[C@@H]1CC[C@H](CC(=O)NCc3ccccc3)O[C@H]1CO2` the inhibition was 1.95% (inactive).
In the case of `Cn1cnc(CCNC(=O)C[C@@H]2CC[C@H]3[C@@H](COC[C@@H](O)CN3C(=O)Nc3ccc(Cl)cc3)O2)c1`, the inhibition is reported as -0.915% (inactive).
With `Cc1cccc(S(=O)(=O)N2C[C@@H](O)COC[C@H]3O[C@H](CC(=O)N4CCN(C)CC4)CC[C@@H]32)c1` the inhibition was -1% (inactive).
In the case of `C[C@@H]1CN([C@@H](C)CO)C(=O)Cc2cc(NC(=O)Nc3ccc4c(c3)OCO4)ccc2O[C@H]1CN(C)S(=O)(=O)c1ccccc1`, the inhibition is reported as -0.169% (inactive).
In the case of `CCNC(=O)C[C@@H]1CC[C@@H]2[C@H](COc3ccc(NS(=O)(=O)c4ccccc4C)cc3C(=O)N2C)O1`, the inhibition is reported as 2.37% (inactive).
In the case of `CC(C)NC(=O)N1[C@H](CNC(=O)CN(C)C)[C@@H](c2ccccc2)[C@@H]1CO`, the inhibition is reported as -0.351% (inactive).
`CCCNC(=O)N1CC2(C1)[C@H](c1ccccc1)[C@@H](CO)N2C(=O)C1CC1` was tested, and the inhibition was 1.13% (inactive).
`COc1ccccc1C(=O)Nc1ccc2c(c1)OC[C@@H](C)NC[C@H](C)[C@@H](OC)CN(C)C2=O` was tested, and the inhibition was -1.47% (inactive).
For `C[C@H](CO)N1C[C@H](C)[C@@H](CN(C)S(=O)(=O)c2ccccc2)OCCCC[C@H](C)Oc2ccc(NC(=O)NC3CCCCC3)cc2C1=O`, the inhibition was 0.616% (inactive).
With `COc1ccc(NC(=O)N(C)C[C@H]2OCCCC[C@@H](C)Oc3ccc(NC(=O)NC4CCCCC4)cc3C(=O)N([C@H](C)CO)C[C@H]2C)cc1` the inhibition was -1.08% (inactive).
`CCCC#Cc1ccc([C@H]2[C@H](CO)N3C(=O)CN(C(=O)c4ccc(F)cc4)C[C@@H]23)cc1` was tested, and the inhibition was 0.883% (inactive).
In the case of `C[C@H]1CN([C@@H](C)CO)C(=O)c2cc(C#Cc3ccccc3F)cnc2O[C@@H]1CN(C)C(=O)C1CC1`, the inhibition is reported as -1.28% (inactive).
`CN(C)C(=O)C[C@@H]1CC[C@H](NC(=O)NC2CCCCC2)[C@@H](CO)O1` was tested, and the inhibition was -0.283% (inactive).
For `C[C@H](CO)N1C[C@H](C)[C@@H](CN(C)Cc2ccc(-c3ccccc3)cc2)Oc2ccc(NC(=O)Cn3cnnn3)cc2C1=O`, the inhibition was -1.72% (inactive).
For `CO[C@@H]1CN(C)C(=O)c2cc(NC(=O)C3CCCC3)ccc2OC[C@H](C)N(C)C[C@@H]1C`, the inhibition was -0.0185% (inactive).
With `O=C(C[C@@H]1C=C[C@H](NC(=O)CN2CCOCC2)[C@@H](CO)O1)NC1CCC1` the inhibition was -2.2% (inactive).
In the case of `Cc1ccc(S(=O)(=O)N(C)C[C@@H]2OCCCC[C@@H](C)Oc3ccc(NC(=O)Nc4ccc(C(F)(F)F)cc4)cc3C(=O)N([C@@H](C)CO)C[C@@H]2C)cc1`, the inhibition is reported as 1.16% (inactive).
With `Cc1cccc(S(=O)(=O)N2C[C@@H]3[C@H](c4ccccc42)[C@H](CO)N3CC2CCOCC2)c1` the inhibition was -0.667% (inactive).
In the case of `COc1ccc2c3c(n(C)c2c1)[C@H](CO)NCC31CCN(C(=O)Nc2ccccc2F)CC1`, the inhibition is reported as 0.753% (inactive).
With `CC(C)NC(=O)N1C[C@@H]2[C@H](c3ccccc31)[C@@H](CO)N2Cc1ccc(Cl)cc1` the inhibition was 1.62% (inactive).
`O=C(C1CCC1)N1C[C@@H]2N[C@H](C1)C2c1ccc(-c2cncnc2)cc1` (some centres undefined) was tested, and the inhibition was 0.917% (inactive).
In the case of `C[C@H]1CN([C@@H](C)CO)C(=O)c2cccc(NC(=O)CCCCCC(=O)Nc3ccccc3N)c2O[C@@H]1CN(C)C(=O)NC1CCCCC1`, the inhibition is reported as 0.11% (inactive).
